What was measured:
Type in all cases: functional
HCC 2998 = test: Cytotoxicity against human HCC2998 cells assessed as cell growth at 10 uM; conditions: read-out: Activity
Summary of the method: (§1)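 Single-dose NCI-60 screen at 10 µM. Cells were grown in RPMI 1640 with 5% FBS and 2 mM L-glutamine, then treated for 48 h at 37 °C. Protein was measured by SRB staining with absorbance at 515 nm. Percentage growth was recorded, and inhibition percentage was calculated as 100 minus growth percentage.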

NCI-H322M = test: Cytotoxicity against human NCI-H322M cells assessed as cell growth at 10 uM; conditions: read-out: Activity
Summary of the method: (§2)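 NCI-60 screen: cells grown in RPMI 1640 with 5% FBS and 2 mM L-glutamine, plated at 5000–40,000 cells/well according to doubling time, and preincubated 24 h at 37 °C, 5% CO2. The single 10 µM dose (DMSO stock) was added, then incubated 48 h. Cells were TCA-fixed and stained with 0.4% SRB, read at 515 nm, and growth % calculated against time-zero and control plates.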

HCT-15 = test: Cytotoxicity against human HCT15 cells assessed as cell growth at 10 uM; conditions: read-out: Activity; summary of the method: as §1
LOX IMVI = test: Cytotoxicity against human LOXIMVI cells assessed as cell growth at 10 uM; conditions: read-out: Activity; summary of the method: as §2
SW-620 = test: Cytotoxicity against human SW620 cells assessed as cell growth at 10 uM; conditions: read-out: Activity; summary of the method: as §2
[1] = Growth inhibition of human NCI60 cells at 10 uM after 48 hrs by sulforhodamine B assay relative to control; conditions: NCI60, 48 h, read-out: GI
Summary of the method: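 Single-dose NCI screen at 10 µM across the 60-line panel, 48 h exposure at 37 °C after a 24 h preincubation. Adherent cells were fixed with cold TCA and stained with 0.4% SRB, and absorbance was read at 515 nm. Inhibition % was taken as 100 minus growth %, and the mean across all lines was reported.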

SNB-19 = test: Cytotoxicity against human SNB19 cells assessed as cell growth at 10 uM; conditions: read-out: Activity; summary of the method: as §2
[2] = Cytotoxicity against human […] cells assessed as cell growth at 10 uM; conditions: read-out: Activity; summary of the method: as §2
PC-3 = test: Cytotoxicity against human PC3 cells assessed as cell growth at 10 uM; conditions: read-out: Activity; summary of the method: as §2
OVCAR-4 = test: Cytotoxicity against human OVCAR4 cells assessed as cell growth at 10 uM; conditions: read-out: Activity; summary of the method: as §2
HOP-92 = test: Cytotoxicity against human HOP92 cells assessed as cell growth at 10 uM; conditions: read-out: Activity; summary of the method: as §1
BT-549 = test: Cytotoxicity against human BT549 cells assessed as cell growth at 10 uM; conditions: read-out: Activity; summary of the method: as §1
MOLT-4 = test: Cytotoxicity against human MOLT4 cells assessed as cell growth at 10 uM; conditions: read-out: Activity; summary of the method: as §2
[3] = Cytotoxicity against human Hs 578T cells assessed as cell growth at 10 uM; conditions: read-out: Activity; summary of the method: as §1
UO-31 = test: Cytotoxicity against human UO31 cells assessed as cell growth at 10 uM; conditions: read-out: Activity; summary of the method: as §2
A498 = test: Cytotoxicity against human A498 cells assessed as cell growth at 10 uM; conditions: read-out: Activity; summary of the method: as §1
UACC-62 = test: Cytotoxicity against human UACC62 cells assessed as cell growth at 10 uM; conditions: read-out: Activity; summary of the method: as §2
SF-539 = test: Cytotoxicity against human SF539 cells assessed as cell growth at 10 uM; conditions: read-out: Activity; summary of the method: as §2
CCRF-CEM = test: Cytotoxicity against human CCRF-CEM cells assessed as cell growth at 10 uM; conditions: read-out: Activity; summary of the method: as §1
SNB-75 = test: Cytotoxicity against human SNB75 cells assessed as cell growth at 10 uM; conditions: read-out: Activity; summary of the method: as §2
UACC-257 = test: Cytotoxicity against human UACC257 cells assessed as cell growth at 10 uM; conditions: read-out: Activity; summary of the method: as §2
SF-295 = test: Cytotoxicity against human SF295 cells assessed as cell growth at 10 uM; conditions: read-out: Activity; summary of the method: as §2
NCI-H226 = test: Cytotoxicity against human NCI-H226 cells assessed as cell growth at 10 uM; conditions: read-out: Activity; summary of the method: as §2
RXF 393 = test: Cytotoxicity against human RXF393 cells assessed as cell growth at 10 uM; conditions: read-out: Activity; summary of the method: as §2
U-251 = test: Cytotoxicity against human U251 cells assessed as cell growth at 10 uM; conditions: read-out: Activity; summary of the method: as §2
OVCAR-3 = test: Cytotoxicity against human OVCAR-3 cells assessed as cell growth at 10 uM; conditions: read-out: Activity; summary of the method: as §2
M14 = test: Cytotoxicity against human M14 cells assessed as cell growth at 10 uM; conditions: read-out: Activity; summary of the method: as §2
HT-29 = test: Cytotoxicity against human HT-29 cells assessed as cell growth at 10 uM; conditions: read-out: Activity; summary of the method: as §1
IGROV-1 = test: Cytotoxicity against human IGROV1 cells assessed as cell growth at 10 uM; conditions: read-out: Activity; summary of the method: as §1
KM12 = test: Cytotoxicity against human KM12 cells assessed as cell growth at 10 uM; conditions: read-out: Activity; summary of the method: as §2
ACHN = test: Cytotoxicity against human ACHN cells assessed as cell growth at 10 uM; conditions: read-out: Activity; summary of the method: as §1
HCT-116 = test: Cytotoxicity against human HCT116 cells assessed as cell growth at 10 uM; conditions: read-out: Activity; summary of the method: as §1
A549 = test: Cytotoxicity against human A549 cells assessed as cell growth at 10 uM; conditions: read-out: Activity; summary of the method: as §1
MDA-MB-231 = test: Cytotoxicity against human MDA-MB-231 cells assessed as cell growth at 10 uM; conditions: read-out: Activity; summary of the method: as §2
HOP-62 = test: Cytotoxicity against human HOP62 cells assessed as cell growth at 10 uM; conditions: read-out: Activity; summary of the method: as §1
SK-MEL-5 = test: Cytotoxicity against human SK-MEL-5 cells assessed as cell growth at 10 uM; conditions: read-out: Activity; summary of the method: as §2
K562 = test: Cytotoxicity against human K562 cells assessed as cell growth at 10 uM; conditions: read-out: Activity; summary of the method: as §1
DU-145 = test: Cytotoxicity against human DU145 cells assessed as cell growth at 10 uM; conditions: read-out: Activity; summary of the method: as §1
NCI-H460 = test: Cytotoxicity against human NCI-H460 cells assessed as cell growth at 10 uM; conditions: read-out: Activity; summary of the method: as §2
MDA-MB-468 = test: Cytotoxicity against human MDA-MB-468 cells assessed as cell growth at 10 uM; conditions: read-out: Activity; summary of the method: as §2
NCI-H522 = test: Cytotoxicity against human NCI-H522 cells assessed as cell growth at 10 uM; conditions: read-out: Activity; summary of the method: as §2
SN12C = test: Cytotoxicity against human SN12C cells assessed as cell growth at 10 uM; conditions: read-out: Activity; summary of the method: as §2
SK-MEL-2 = test: Cytotoxicity against human SK-MEL-2 cells assessed as cell growth at 10 uM; conditions: read-out: Activity; summary of the method: as §2
OVCAR-8 = test: Cytotoxicity against human OVCAR8 cells assessed as cell growth at 10 uM; conditions: read-out: Activity; summary of the method: as §2
CAKI-1 = test: Cytotoxicity against human Caki1 cells assessed as cell growth at 10 uM; conditions: read-out: Activity; summary of the method: as §1
NCI-H23 = test: Cytotoxicity against human NCI-H23 cells assessed as cell growth at 10 uM; conditions: read-out: Activity; summary of the method: as §2
OVCAR-5 = test: Cytotoxicity against human OVCAR5 cells assessed as cell growth at 10 uM; conditions: read-out: Activity; summary of the method: as §2
NCI/ADR-RES = test: Cytotoxicity against human NCI/ADR-RES cells assessed as cell growth at 10 uM; conditions: read-out: Activity; summary of the method: as §2
786-0 = test: Cytotoxicity against human 786-0 cells assessed as cell growth at 10 uM; conditions: read-out: Activity; summary of the method: as §1
EKVX = test: Cytotoxicity against human EKVX cells assessed as cell growth at 10 uM; conditions: read-out: Activity; summary of the method: as §1
MDA-MB-435 = test: Cytotoxicity against human MDA-MB-435 cells assessed as cell growth at 10 uM; conditions: read-out: Activity; summary of the method: as §2
SF-268 = test: Cytotoxicity against human SF268 cells assessed as cell growth at 10 uM; conditions: read-out: Activity; summary of the method: as §2
TK-10 = test: Cytotoxicity against human TK10 cells assessed as cell growth at 10 uM; conditions: read-out: Activity; summary of the method: as §2
SK-MEL-28 = test: Cytotoxicity against human SK-MEL-28 cells assessed as cell growth at 10 uM; conditions: read-out: Activity; summary of the method: as §2
MCF7 = test: Cytotoxicity against human MCF7 cells assessed as cell growth at 10 uM; conditions: read-out: Activity; summary of the method: as §2
HL-60(TB) = test: Cytotoxicity against human HL-60(TB) cells assessed as cell growth at 10 uM; conditions: read-out: Activity
Summary of the method: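 NCI 60-cell panel screen at a single concentration of 10 µM. Cells are grown in RPMI 1640 with 5% FBS and 2 mM L-glutamine and read by SRB protein staining at 515 nm. Percent growth is measured relative to time-zero and untreated controls; inhibition % is 100 minus growth %.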

Malme-3M = test: Cytotoxicity against human MALME-3M cells assessed as cell growth at 10 uM; conditions: read-out: Activity; summary of the method: as §2
SR = test: Cytotoxicity against human SR cells assessed as cell growth at 10 uM; conditions: read-out: Activity; summary of the method: as §2
SK-OV-3 = test: Cytotoxicity against human SKOV3 cells assessed as cell growth at 10 uM; conditions: read-out: Activity; summary of the method: as §2
COLO 205 = test: Cytotoxicity against human COLO205 cells assessed as cell growth at 10 uM; conditions: read-out: Activity; summary of the method: as §1
T47D = test: Cytotoxicity against human T47D cells assessed as cell growth at 10 uM; conditions: read-out: Activity; summary of the method: as §2

Structure (SMILES): Cc1cc(O)cc(-c2nn(CC#N)cc2-c2ccnc(-c3ccc(C#N)cc3)c2)c1
- growth at 10 µM (HCC 2998): 92%
- growth at 10 µM (NCI-H322M): 97.4%
- growth at 10 µM (HCT-15): 70.4%
- growth at 10 µM (LOX IMVI): 81.9%
- growth at 10 µM (SW-620): 119%
- inhibition of growth at 10 µM [1]: 20.8%
- growth at 10 µM (SNB-19): 85.2%
- growth at 10 µM [2]: 70.2%
- growth at 10 µM (PC-3): 95.5%
- growth at 10 µM (OVCAR-4): 79.5%
- growth at 10 µM (HOP-92): 72.3%
- growth at 10 µM (BT-549): 84.8%
- growth at 10 µM (MOLT-4): 54.6%
- growth at 10 µM [3]: 103%
- growth at 10 µM (UO-31): 60.1%
- growth at 10 µM (A498): 103%
- growth at 10 µM (UACC-62): 62.3%
- growth at 10 µM (SF-539): 76%
- growth at 10 µM (CCRF-CEM): 81.2%
- growth at 10 µM (SNB-75): 46.3%
- growth at 10 µM (UACC-257): 94.2%
- growth at 10 µM (SF-295): 91.3%
- growth at 10 µM (NCI-H226): 79.8%
- growth at 10 µM (RXF 393): 59.4%
- growth at 10 µM (U-251): 91.5%
- growth at 10 µM (OVCAR-3): 110%
- growth at 10 µM (M14): 90.3%
- growth at 10 µM (HT-29): 66.3%
- growth at 10 µM (IGROV-1): 77.3%
- growth at 10 µM (KM12): 95.6%
- growth at 10 µM (ACHN): 65.2%
- growth at 10 µM (HCT-116): 65.7%
- growth at 10 µM (A549): 83.2%
- growth at 10 µM (MDA-MB-231): 67%
- growth at 10 µM (HOP-62): 85.4%
- growth at 10 µM (SK-MEL-5): 58.4%
- growth at 10 µM (K562): 70%
- growth at 10 µM (DU-145): 96.3%
- growth at 10 µM (NCI-H460): 104%
- growth at 10 µM (MDA-MB-468): 33.7%
- growth at 10 µM (NCI-H522): 60.7%
- growth at 10 µM (SN12C): 73.5%
- growth at 10 µM (SK-MEL-2): 78.5%
- growth at 10 µM (OVCAR-8): 72.9%
- growth at 10 µM (CAKI-1): 84.3%
- growth at 10 µM (NCI-H23): 72.7%
- growth at 10 µM (OVCAR-5): 107%
- growth at 10 µM (NCI/ADR-RES): 77.7%
- growth at 10 µM (786-0): 77.9%
- growth at 10 µM (EKVX): 79.1%
- growth at 10 µM (MDA-MB-435): 88.3%
- growth at 10 µM (SF-268): 102%
- growth at 10 µM (TK-10): 78.4%
- growth at 10 µM (SK-MEL-28): 88.3%
- growth at 10 µM (MCF7): 34.4%
- growth at 10 µM (HL-60(TB)): 56.2%
- growth at 10 µM (Malme-3M): 125%
- growth at 10 µM (SR): 88.5%
- growth at 10 µM (SK-OV-3): 88.5%
- growth at 10 µM (COLO 205): 66.1%
- growth at 10 µM (T47D): 29.2%

From ChEMBL document CHEMBL1165950, “Design and synthesis of new potent anticancer pyrazoles with high FLT3 kinase inhibitory selectivity” (Bioorg Med Chem, 2010)
